≈ marks a conversion by molar mass, not a printed value.

The first test has as its system P388. Nature of the test: In vivo antileukemic activity against P388 leukemia at dose 40 mp/kg administered intraperitoneally. Type of test: functional, Mus musculus.
Conditions: not given
The gist of the method: (§1)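 BDF1 mice implanted ip with 10^6 P388 cells. Compound given ip as aqueous solution containing 3 equiv of L-lactic acid on days 1-5. Activity expressed as T/C (%); T/C ≥ 125% taken as statistically significant antileukemic activity.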
Broadly, the T/C is the result in the treated group divided by that in the control group, in per cent. As to `CCN(CC)CCNc1ccc2nnn3c4ccc(C)cc4c(=O)c1c23`, the T/C is listed as 133%.

For the next test, the system named is P388. Description: In vivo antileukemic activity against P388 leukemia at dose 25 mp/kg administered intraperitoneally.
Conditions: not given
Format: functional, Mus musculus. The gist of the method:
as §1
`CN(C)CCCNc1ccc2nnn3c4ccc([N+](=O)[O-])cc4c(=O)c1c23` came in with a T/C of 110%.

Take `CN(C)CCNc1ccc2nnn3c4ccc(Cl)cc4c(=O)c1c23`: the T/C was 110%. On the same count and under the same terms, under `O=c1c2cc([N+](=O)[O-])ccc2n2nnc3ccc(NCCNCCO)c1c32` stands 133%; under `COc1ccc2c(c1)c(=O)c1c(NCCN(C)C)ccc3nnn2c31`, 110%; under `CN(C)CCNc1ccc2nnn3c4ccc([N+](=O)[O-])cc4c(=O)c1c23`, 130%. The same measure, in the same setting: to `O=c1c2cc(Cl)ccc2n2nnc3ccc(NCCNCCO)c1c32` belongs 133%.

A further test relates to P388. Description: In vivo antileukemic activity against P388 leukemia at dose 100 mp/kg administered intraperitoneally. Type of test: functional, Mus musculus.
Conditions: not given
The gist of the method: as §1
Molecule `CN(C)CCNc1ccc2nnn3c4ccccc4c(=O)c1c23` registered a T/C of 180%. With `CCN(CC)CCNc1ccc2nnn3c4ccccc4c(=O)c1c23`, the T/C came to 160%. The same measure, in the same setting: under `Cc1ccc2c(c1)c(=O)c1c(NCCN(C)C)ccc3nnn2c31` stands 130%; under `CN(C)CCCNc1ccc2nnn3c4ccccc4c(=O)c1c23`, 133%.

Another test relates to P388. Description: In vivo antileukemic activity against P388 leukemia at dose 25 mp/kg administered intraperitoneally (30 days survivors, 2/6).
Conditions: not given
`CN(C)CCNc1ccc2nnn3c4ccc(O)cc4c(=O)c1c23` had a T/C of 260%.

The next test relates to P388. Description: In vivo antileukemic activity against P388 leukemia at dose 12.5 mp/kg administered intraperitoneally. Type of test: functional, Mus musculus.
Conditions: not given
In turn, `CCN(CC)CCNc1ccc2nnn3c4ccc(Cl)cc4c(=O)c1c23` came in with a T/C of 111%. On the same count and under the same terms, to `CCN(CC)CCNc1ccc2nnn3c4ccc([N+](=O)[O-])cc4c(=O)c1c23` belongs 122%; to `COc1ccc2c(c1)c(=O)c1c(NCCNCCO)ccc3nnn2c31`, 120%; to `CCN(CC)CCNc1ccc2nnn3c4ccc(OC)cc4c(=O)c1c23`, 120%. `O=c1c2cc(O)ccc2n2nnc3ccc(NCCNCCO)c1c32` returned a T/C of 210%.

The test system of the next test is P388. Nature of the test: In vivo antileukemic activity against P388 leukemia at dose 8 mp/kg administered intraperitoneally. Format: functional, Mus musculus.
Conditions: not given
A digest of the protocol:
as §1
In turn, `CCN(CC)CCNc1ccc2nnn3c4ccc(O)cc4c(=O)c1c23` registered a T/C of 190%.

For a further test, the system named is P388. Description: In vivo antileukemic activity against P388 leukemia at dose 12.5 mp/kg administered intraperitoneally (30 days survivors, 3/6). Type of test: functional, Mus musculus.
Conditions: not given
`O=C1c2ccccc2C(=O)c2c(NCCNCCO)ccc(NCCNCCO)c21` [AMETANTRONE] came in with a T/C of 300%.

Another test relates to HeLa. Nature of the test: In vitro cytotoxicity against HeLa S3 cell lines. To be noted: Homo sapiens. Format: functional, cell-based.
One may read the IC50 as the concentration that inhibits the measured activity by half. A low value points to greater potency in that assay. The molecule `CN(C)CCCNc1ccc2nnn3c4ccc([N+](=O)[O-])cc4c(=O)c1c23` showed an IC50 of 0.12 µg/mL (≈ 0.328 µM).

`CCN(CC)CCNc1ccc2nnn3c4ccc(Cl)cc4c(=O)c1c23` yielded an IC50 of 0.13 µg/mL (≈ 0.351 µM). `CN(C)CCNc1ccc2nnn3c4ccccc4c(=O)c1c23` registered an IC50 of 0.21 µg/mL (≈ 0.683 µM). This IC50 lies about 1.6-fold higher than the previous one.

Molecule `CN(C)CCNc1ccc2nnn3c4ccc(Cl)cc4c(=O)c1c23` registered an IC50 of 0.1 µg/mL (≈ 0.293 µM). On the same count and under the same terms, under `CCN(CC)CCNc1ccc2nnn3c4ccc(C)cc4c(=O)c1c23` stands 0.21 µg/mL (≈ 0.601 µM). On to `CN(C)CCCNc1ccc2nnn3c4ccc(O)cc4c(=O)c1c23`, for which the IC50 was 0.08 µg/mL (≈ 0.237 µM). On to `CCN(CC)CCNc1ccc2nnn3c4ccc(O)cc4c(=O)c1c23`, for which 0.05 µg/mL (≈ 0.142 µM) corresponded to half-maximal inhibition (IC50). On the same count and under the same terms, to `Cc1ccc2c(c1)c(=O)c1c(NCCNCCO)ccc3nnn2c31` belongs 0.24 µg/mL (≈ 0.711 µM); to `CCN(CC)CCNc1ccc2nnn3c4ccccc4c(=O)c1c23`, 0.42 µg/mL (≈ 1.25 µM); to `O=c1c2cc([N+](=O)[O-])ccc2n2nnc3ccc(NCCNCCO)c1c32`, 0.12 µg/mL (≈ 0.326 µM). The same measure, in the same setting: to `COc1ccc2c(c1)c(=O)c1c(NCCN(C)C)ccc3nnn2c31` belongs 0.1 µg/mL (≈ 0.296 µM).

With `Cc1ccc2c(c1)c(=O)c1c(NCCN(C)C)ccc3nnn2c31`, the IC50 was 0.17 µg/mL (≈ 0.529 µM).

In turn, `Cc1ccc2c(c1)c(=O)c1c(NCCCN(C)C)ccc3nnn2c31` gave a 50% inhibitory concentration (IC50) of 0.15 µg/mL (≈ 0.447 µM). The same measure, in the same setting: under `CN(C)CCNc1ccc2nnn3c4ccc(O)cc4c(=O)c1c23` stands 0.1 µg/mL (≈ 0.309 µM); under `CN(C)CCCNc1ccc2nnn3c4ccccc4c(=O)c1c23`, 0.28 µg/mL (≈ 0.871 µM). With `CCN(CC)CCNc1ccc2nnn3c4ccc([N+](=O)[O-])cc4c(=O)c1c23`, the IC50 turned out to be 0.12 µg/mL (≈ 0.315 µM). The molecule `CN(C)CCNc1ccc2nnn3c4ccc([N+](=O)[O-])cc4c(=O)c1c23` returned an IC50 of 0.11 µg/mL (≈ 0.312 µM). Same read-out and setting: under `O=c1c2ccccc2n2nnc3ccc(NCCNCCO)c1c32` stands 0.29 µg/mL (≈ 0.897 µM); under `O=c1c2cc(Cl)ccc2n2nnc3ccc(NCCNCCO)c1c32`, 0.16 µg/mL (≈ 0.447 µM). On the same count and under the same terms, to `COc1ccc2c(c1)c(=O)c1c(NCCCN(C)C)ccc3nnn2c31` belongs 0.17 µg/mL (≈ 0.484 µM); to `COc1ccc2c(c1)c(=O)c1c(NCCNCCO)ccc3nnn2c31`, 0.09 µg/mL (≈ 0.255 µM). Same read-out and setting: to `CCN(CC)CCNc1ccc2nnn3c4ccc(OC)cc4c(=O)c1c23` belongs 0.16 µg/mL (≈ 0.438 µM); to `CN(C)CCCNc1ccc2nnn3c4ccc(Cl)cc4c(=O)c1c23`, 0.13 µg/mL (≈ 0.365 µM); to `O=c1c2cc(O)ccc2n2nnc3ccc(NCCNCCO)c1c32`, 0.12 µg/mL (≈ 0.354 µM).

As for `O=C1c2ccccc2C(=O)c2c(NCCNCCO)ccc(NCCNCCO)c21` [AMETANTRONE], half-maximal inhibition (IC50) required 0.17 µg/mL (≈ 0.412 µM).

Another test relates to P388. Description: In vivo antileukemic activity against P388 leukemia at dose 25 mp/kg administered intraperitoneally (30 days survivors, 3/6).
Conditions: not given
`CN(C)CCCNc1ccc2nnn3c4ccc(O)cc4c(=O)c1c23` yielded a T/C of 320%.

In the next test the test system is P388. Description: In vivo antileukemic activity against P388 leukemia at dose 50 mp/kg administered intraperitoneally.
Conditions: not given
Format: functional, Mus musculus. The gist of the method:
as §1
`O=c1c2ccccc2n2nnc3ccc(NCCNCCO)c1c32` showed a T/C of 133%. The same measure, in the same setting: under `CN(C)CCCNc1ccc2nnn3c4ccc(Cl)cc4c(=O)c1c23` stands 111%.

The values above are taken from ChEMBL document CHEMBL1124989, “8-Substituted 5-[(aminoalkyl)amino]-6H-v-triazolo[4,5,1-de]acridin-6-ones as potential antineoplastic agents. Synthesis and biological activity” (J Med Chem, 1990).
